# Test results published in ChEMBL document CHEMBL3286259, “Synthesis and anticancer activity of some novel 5,6-fused hybrids of juglone based 1,4-naphthoquinones” (Eur J Med Chem, 2014).
# Calls of active or inactive are those of the source. The calls are words filed in the database; no cut-off is given here.
# Tests used:
# [1] = Cytotoxicity against human ME180 cells assessed as inhibition of cell viability after 48 hrs by MTT assay; type: functional, cell-based; conditions: ME-180, 48 h
# Method in brief: (§1)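 Cells were counted by trypan blue exclusion, seeded at 1x10^4 cells per well, and exposed to a series of compound concentrations for 48 h at 37 °C in DMEM with 10% FBS. The medium was replaced with serum-free medium plus MTT (5 mg/ml reagent) for 4 h at 37 °C. Formazan was dissolved in DMSO for 10 min and A570 was read. IC50 came from a plot of % viability versus control against concentration.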
# PC-3 [2] = test: Cytotoxicity against human PC3 cells assessed as inhibition of cell viability after 48 hrs by MTT assay; type: functional, cell-based; conditions: PC-3, 48 h; method in brief: as §1
# HT-29 = test: Cytotoxicity against human HT-29 cells assessed as inhibition of cell viability after 48 hrs by MTT assay; type: functional, cell-based; conditions: HT-29, 48 h; method in brief: as §1
# MDA-MB-231 [3] = test: Cytotoxicity against human MDA-MB-231 cells assessed as inhibition of cell viability after 48 hrs by MTT assay; type: functional, cell-based; conditions: MDA-MB-231, 48 h; method in brief: as §1
# [4] = Retardation factor of the compound using hexane/ethyl acetate at ratio of 3:1 as solvent system; type: physicochemical
# MCF7 [5] = test: Cytotoxicity against human MCF7 cells assessed as inhibition of cell viability after 48 hrs by MTT assay; type: functional, cell-based; conditions: MCF7, 48 h; method in brief: as §1
# MDA-MB-453 [6] = test: Cytotoxicity against human MDA-MB-453 cells assessed as inhibition of cell viability after 48 hrs by MTT assay; type: functional, cell-based; conditions: MDA-MB-453, 48 h; method in brief: as §1
# HeLa = test: Cytotoxicity against human HeLa cells assessed as inhibition of cell viability after 48 hrs by MTT assay; type: functional, cell-based; method in brief: as §1
# [7] = Retardation factor of the compound using hexane/ethyl acetate at ratio of 19:1 as solvent system; type: physicochemical
# PC-3 [8] = test: Cell cycle arrest in human PC3 cells assessed as accumulation at S phase at 3 uM after 48 hrs by flow cytometry (reference value: 15.8%); type: functional
# Method in brief: (§2)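 Cells were plated at […] per well in six-well plates and treated for 48 h. They were harvested by trypsinization, washed twice in PBS, and fixed in 70% ice-cold ethanol at −20 °C for 3 h. Cells were then incubated with propidium iodide cell-cycle reagent at 37 °C for 30 min, and DNA content was measured by flow cytometry. PC-3 assays were run in duplicate.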
# PC-3 [9] = test: Cell cycle arrest in human PC3 cells assessed as accumulation at G0/G1 phase at 6 uM after 48 hrs by flow cytometry (reference value: 55%); type: functional; method in brief: as §2
# [10] = Retardation factor of the compound using hexane/ethyl acetate at ratio of 1.8:1 as solvent system; type: physicochemical
# PC-3 [11] = test: Ratio of etoposide IC50 to compound IC50 for human PC3 cells; type: functional
# PC-3 [12] = test: Cell cycle arrest in human PC3 cells assessed as accumulation at G2/M phase at 3 uM after 48 hrs by flow cytometry (reference value: 20.9%); type: functional; method in brief: as §2
# PC-3 [13] = test: Cell cycle arrest in human PC3 cells assessed as accumulation at G0/G1 phase at 3 uM after 48 hrs by flow cytometry (reference value: 55%); type: functional; method in brief: as §2
# PC-3 [14] = test: Induction of morphological changes in human PC3 cells assessed as late apoptosis/necrosis at 6 uM after 48 hrs by acridine orange/ethidium bromide staining based fluorescence microscopy; type: functional, cell-based
# Method in brief: (§3)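 Cells were seeded at 1×10^6 per well in 6-well plates and treated for 48 h. After a PBS wash they were stained with a 1:1 acridine orange/ethidium bromide mix for 5 min in the dark, washed again, and imaged by inverted fluorescence microscopy at 200X. Two thousand cells were counted and scored as viable, early apoptotic, late apoptotic or necrotic, expressed as %.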
# PC-3 [15] = test: Induction of morphological changes in human PC3 cells assessed as early apoptosis by measuring condensed chromatin, cell membrane blebbing, destructive fragmentation of nuclei at 3 uM after 48 hrs by acridine orange/ethidium bromide staining based fluorescence microscopy; type: functional; method in brief: as §3
# PC-3 [16] = test: Cell cycle arrest in human PC3 cells assessed as increase in accumulation at G2/M phase at 3 to 6 uM after 48 hrs by flow cytometry relative to control; type: functional; method in brief: as §2
# PC-3 [17] = test: Cell cycle arrest in human PC3 cells assessed as accumulation at S phase at 6 uM after 48 hrs by flow cytometry (reference value: 15.8%); type: functional; method in brief: as §2
# PC-3 [18] = test: Cell cycle arrest in human PC3 cells assessed as accumulation at G2/M phase at 6 uM after 48 hrs by flow cytometry (reference value: 20.9%); type: functional; method in brief: as §2
# MCF7 [19] = test: Ratio of etoposide IC50 to compound IC50 for human MCF7 cells; type: functional
# MDA-MB-453 [20] = test: Ratio of etoposide IC50 to compound IC50 for human MDA-MB-453 cells; type: functional
# MDA-MB-453 [21] = test: Cell cycle arrest in human MDA-MB-453 cells assessed as accumulation at G2/M phase at 10 uM after 48 hrs by flow cytometry (reference value: 23.5%); type: functional; method in brief: as §2
# MDA-MB-453 [22] = test: Cell cycle arrest in human MDA-MB-453 cells assessed as increase in accumulation at S phase after 48 hrs by flow cytometry; type: functional, cell-based; method in brief: as §2
# MDA-MB-231 [23] = test: Ratio of etoposide IC50 to compound IC50 for human MDA-MB-231 cells; type: functional
# MDA-MB-453 [24] = test: Cell cycle arrest in human MDA-MB-453 cells assessed as accumulation at G0/G1 phase at 5 uM after 48 hrs by flow cytometry (reference value: 62.6%); type: functional; method in brief: as §2
# MDA-MB-453 [25] = test: Induction of morphological changes in human MDA-MB-453 cells assessed as late apoptosis/necrosis at 10 uM after 48 hrs by acridine orange/ethidium bromide staining based fluorescence microscopy; type: functional, cell-based; method in brief: as §3
# MDA-MB-453 [26] = test: Cell cycle arrest in human MDA-MB-453 cells assessed as accumulation at S phase at 5 uM after 48 hrs by flow cytometry (reference value: 5.9%); type: functional; method in brief: as §2
# MDA-MB-453 [27] = test: Cell cycle arrest in human MDA-MB-453 cells assessed as accumulation at S phase at 10 uM after 48 hrs by flow cytometry (reference value: 5.9%); type: functional; method in brief: as §2
# MDA-MB-453 [28] = test: Cell cycle arrest in human MDA-MB-453 cells assessed as accumulation at G0/G1 phase at 10 uM after 48 hrs by flow cytometry (reference value: 62.6%); type: functional; method in brief: as §2
# MDA-MB-453 [29] = test: Cell cycle arrest in human MDA-MB-453 cells assessed as increase in accumulation at G2/M phase after 48 hrs by flow cytometry; type: functional, cell-based; method in brief: as §2
# MDA-MB-453 [30] = test: Induction of morphological changes in human MDA-MB-453 cells assessed as early apoptosis by measuring condensed chromatin, cell membrane blebbing, destructive fragmentation of nuclei at 5 uM after 48 hrs by acridine orange/ethidium bromide staining based fluorescence microscopy; type: functional; method in brief: as §3
# MDA-MB-453 [31] = test: Cell cycle arrest in human MDA-MB-453 cells assessed as accumulation at G2/M phase at 5 uM after 48 hrs by flow cytometry (reference value: 23.5%); type: functional; method in brief: as §2
Compound,IC50 [1] [µM],IC50 (PC-3 [2]) [µM],IC50 (HT-29) [µM],IC50 (MDA-MB-231 [3]) [µM],IC50 (MCF7 [5]) [µM],IC50 (MDA-MB-453 [6]) [µM],IC50 (HeLa) [µM],other results
CC1=CC(=O)c2c(ccc3cc(C)oc23)C1=O,44.1,31.1,60.1,44,28.8,32.6,55.2,Rf [4]: 0.43
CC1=CC(=O)c2c(O)cccc2C1=O [PLUMBAGIN],43.4,17.2,26.2,51.1,12.2,34.6,59,–
C=CCc1ccc2c(c1O)C(=O)C=CC2=O,82.9,92.9,> 100,> 100,58.2,53.7,> 100,Rf [7]: 0.39
Cc1cc2ccc3c(c2o1)C(=O)C=CC3=O,15,18.2,57.9,38.9,24.3,25.2,51.2,Rf [4]: 0.42
O=C1C=CC(=O)c2c1ccc1c2OCC=C1,45.5,5.7,27.8,45.6,23.2,37.2,59.6,Activity (PC-3 [8]): 15.4%; Activity (PC-3 [9]): 46.7%; Rf [10]: 0.38; Ratio IC50 (PC-3 [11]): 2.5; Activity (PC-3 [12]): 30.8%; Activity (PC-3 [13]): 45.3%; Activity (PC-3 [14]): Active; Activity (PC-3 [15]): Active; fold change (FC) (PC-3 [16]): 1.6; Activity (PC-3 [17]): 12.3%; Activity (PC-3 [18]): 32%
C=CCOc1cccc2c1C(=O)C=CC2=O,> 100,22.3,32.3,> 100,24,37.8,> 100,–
COc1cc([C@@H]2c3cc4c(cc3[C@@H](O[C@@H]3O[C@@H]5CO[C@@H](C)O[C@H]5[C@H](O)[C@H]3O)[C@H]3COC(=O)[C@H]23)OCO4)cc(OC)c1O [ETOPOSIDE],8.9,–,–,–,–,12.5,4.71,–
C=CCc1ccc2c(c1O)C(=O)C=C(C)C2=O,60.8,16.8,63,62.9,11.6,39,60.8,Ratio (MCF7 [19]): 2; Rf [7]: 0.35
O=C1C=CC(=O)c2c1ccc1c2OC(CI)C1 (stereo unspecified),9.4,12.7,31.3,29.2,13.4,20.8,27.4,Rf [10]: 0.48
CC1=CC(=O)c2c(ccc3c2OC(CI)C3)C1=O (stereo unspecified),31.2,26.8,48.4,33.2,33.8,21.6,16.2,Rf [10]: 0.38
CC1=CC(=O)c2c(ccc3c2OCC=C3)C1=O,25.9,24.5,34.6,18.3,11.7,10.9,> 100,Ratio IC50 (MDA-MB-453 [20]): 1.1; Activity (MDA-MB-453 [21]): 55.9%; Ratio IC50 (MCF7 [19]): 2; Activity (MDA-MB-453 [22]): Dose-dependent effect; Ratio IC50 (MDA-MB-231 [23]): 1.3; Rf [10]: 0.39; Activity (MDA-MB-453 [24]): 45%; Activity (MDA-MB-453 [25]): Active; Activity (MDA-MB-453 [26]): 12.6%; Activity (MDA-MB-453 [27]): 21.5%; Activity (MDA-MB-453 [28]): 10.5%; Activity (MDA-MB-453 [29]): Dose-dependent effect; Activity (MDA-MB-453 [30]): Active; Activity (MDA-MB-453 [31]): 31.3%
COc1cccc2c1C(=O)c1c(O)c3c(c(O)c1C2=O)C[C@@](O)(C(=O)CO)C[C@@H]3O[C@H]1C[C@H](N)[C@H](O)[C@H](C)O1 [DOXORUBICIN],0.39,–,–,–,–,–,–,–
C=CCOc1cccc2c1C(=O)C=C(C)C2=O,46.7,34.2,33.7,36.1,14.7,29.3,78,Rf [4]: 0.45
O=C1C=CC(=O)c2c(O)cccc21 [JUGLONE],65.4,88.7,> 100,75.8,16.5,27.5,93.7,–
